What was measured:
Assay type in all cases: functional
[1] = tested on: MDA-MB-231; assay: Cytotoxicity against human MDA-MB-231 cells by SRB method
Outline: (§1)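 Human tumour lines (breast MDA-MB-231, lung A-549, colon HT-29) seeded in 96-well plates and left 24 h, then given vehicle or compound at 10 to 0.0026 µg/mL (10 dilutions) for 72 h. Read-out by SRB: PBS washes, 1% glutaraldehyde fix 15 min, 0.4% SRB in 1% acetic acid 30 min RT, dye extracted into 10 mM Tris base, A490. A time-zero plate was read before treatment.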

[2] = tested on: A549; assay: Cytotoxicity against human A549 cells by SRB method; outline: as §1
[3] = tested on: HT-29; assay: Cytotoxicity against human HT29 cells by SRB method; conditions: for CC50: read-out: LC50 (the source's name); outline: as §1
[4] = read-out: LC50 (the source's name)

| SMILES | GI50 [1] | GI50 [2] | GI50 [3] | TGI [3] | CC50 [3] | TGI [1] | CC50 [1, 4] | TGI [2] | CC50 [2, 4] |
| --- | --- | --- | --- | --- | --- | --- | --- | --- | --- |
| COc1c(C)c(O)c2c(c1O)[C@@H]1C3=Cc4c(OC(C)=O)c(C)c5c(c4[C@H](COCc4ccccc4)N3[C@@H](C#N)[C@H](C2=O)N1C)OCO5 | 5.63 µM | 6.57 µM | 4.06 µM | 6.72 µM | 14.5 µM | – | – | – | – |
| C/C=C(/C)C(=O)OC[C@H]1c2c(c(OC(C)=O)c(C)c3c2OCO3)C=C2[C@H]3c4c(O)c(OC)c(C)c(O)c4C(=O)[C@@H](C(=O)N21)N3C | 14 µM | 7.73 µM | 11.1 µM | – | – | – | – | – | – |
| COc1c(C)cc2c(c1OCc1ccccc1)[C@@H]1C3=Cc4c(OC(C)=O)c(C)c(OC)c(OC)c4[C@H](COCc4ccccc4)N3[C@@H](C#N)[C@H](C2)N1C | 0.26 µM | 0.24 µM | 0.2 µM | 0.26 µM | 0.36 µM | 0.35 µM | 0.48 µM | 0.3 µM | 0.41 µM |
| C/C=C(/C)C(=O)OC[C@H]1C2=C(C=C3[C@H]4c5c(O)c(OC)c(C)c(O)c5C(=O)[C@@H](C(=O)N31)N4C)C(=O)C(C)=C(OC)C2=O [CRIBROSTATIN 5] | 4.49 µM | 7.09 µM | 6.74 µM | 7.43 µM | – | – | – | 11.6 µM | – |

From ChEMBL document CHEMBL1144821, “Synthesis and cytotoxic evaluation of some cribrostatin-ecteinascidin analogues” (2008)
